From ChEMBL document CHEMBL1148398, “Design, synthesis, and biological evaluation of thio-containing compounds with serum HDL-cholesterol-elevating properties” (2004)

Assays:
Cricetinae gen. sp. [1] = assay: Effect of compound on high-density lipoprotein cholesterol levels in 2nd group of cholesterol-fed male hamsters at 10 mg/kg/day after 14 days of treatment; type: functional, organism-based
Rattus norvegicus [2] = assay: Percent change in total plasma cholesterol following oral administration of compound in normal chow-fed rats at 100 mg/kg/day for 4 days; type: functional
Method in brief: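 Chow-fed male Sprague–Dawley CD rats, 60–80 g, gavaged 100 mg/kg/day for 4 days in 1.3% Tween 80/0.25% CMC. Fasted overnight, bled 24 h after the last dose. Total cholesterol and glycerol-blanked triglycerides read enzymatically; lipoproteins by FPLC with cholesterol per fraction. % change versus control; six per group, p < 0.05.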

Rattus norvegicus [3] = assay: Effect of compound on alkaline phosphatase (ALKP) levels in 1st group of normal chow-fed male rats after a dose of 1 mg/kg/day; type: functional, organism-based
Method in brief: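 Male Sprague–Dawley CD rats (60–80 g) on standard chow under a reversed 12 h light/dark cycle. Compound was suspended in 1.3% Tween 80/0.25% CMC and given as a single daily oral gavage dose for 4 days. Rats were fasted overnight and killed 24 h after the last dose. Serum ALT, AST, ALKP and LDH were read on a clinical analyzer. Weight gain was start versus end weight. Mean ± SEM, n = 6.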

Rattus norvegicus [4] = assay: Effect of compound on liver weight in 6th group of normal chow-fed male rats after a dose of 50 mg/kg/day; type: functional
Method in brief: (§1)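 Male Sprague–Dawley CD rats, 60–80 g, on chow with a reverse 12 h light/dark cycle. Given one oral gavage dose daily for 4 days, suspended in 1.3% Tween 80/0.25% CMC. Fasted overnight and sacrificed 24 h after the last dose for blood and liver. Serum liver enzymes read on a clinical analyzer. Six per group, mean ± SEM.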

Rattus norvegicus [5] = assay: Effect of compound on relative liver weight in 7th group of normal chow-fed male rats after a dose of 100 mg/kg/day; type: functional
Method in brief: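 Chow-fed male Sprague–Dawley CD rats, 60–80 g, dosed by oral gavage once daily for 4 days in 1.3% Tween 80/0.25% CMC. Fasted overnight and sacrificed 24 h after the last dose. Liver weight expressed as % of body weight at termination. Six per group, mean ± SEM.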

Rattus norvegicus [6] = assay: Effect of compound on serum high-density lipoprotein cholesterol concentration in chow-fed male rats at a dose of 5 mg/kg/day; type: functional, organism-based
Method in brief: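 Separate dose-response study in male Sprague–Dawley CD rats, 60–80 g, on chow. Oral gavage once daily for 4 days in 1.3% Tween 80 / 0.25% CMC; fasted overnight, bled 24 h after last dose. Apo-A1 by ELISA with rabbit anti-rat primary, alkaline phosphatase-conjugated anti-rabbit IgG and p-nitrophenyl phosphate substrate. HDL-C by FPLC fractionation. Mean ± SEM, six per group.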

Rattus norvegicus [7] = assay: Effect of compound on thyroxine levels in 3rd group of normal chow-fed male rats after a dose of 5 mg/kg/day; type: functional, organism-based
Method in brief: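 Male Sprague–Dawley CD rats, 60–80 g, on standard chow with reverse 12 h light/dark cycle. One oral gavage dose daily for 4 days, suspended in 1.3% Tween 80 and 0.25% CMC. Fasted overnight; sacrificed 24 h after the last dose. Serum TC on clinical analyzer, lipoproteins by FPLC with cholesterol per fraction, T4 on analyzer. Mean ± SEM, six rats per group.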

Rattus norvegicus [8] = assay: Effect of compound on total plasma cholesterol levels in 6th group of normal chow-fed male rats after a dose of 50 mg/kg/day; type: functional, organism-based
Method in brief: (§2)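 Male Sprague–Dawley CD rats (60–80 g) on Purina 5001 chow with a reverse 12 h light/dark cycle. Dosed once daily by oral gavage for 4 days, suspended in 1.3% Tween 80 / 0.25% CMC. Fasted overnight and bled 24 h after the last dose. Serum TC and glycerol-blanked TG measured enzymatically; VLDL-C by FPLC fractionation with cholesterol assay. n=6, mean ± SEM.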

Rattus norvegicus [9] = assay: Effect of compound on lactic dehydrogenase (LDH) levels in 6th group of normal chow-fed male rats after a dose of 50 mg/kg/day; type: functional, organism-based; method in brief: as §1
Rattus norvegicus [10] = assay: Effect of compound on high-density lipoprotein cholesterol levels in 1st group of normal chow-fed male rats after a dose of 1 mg/kg/day; type: functional, organism-based
Rattus norvegicus [11] = assay: Effect of compound on very low-density lipoprotein cholesterol levels in 6th group of normal chow-fed male rats after a dose of 50 mg/kg/day; type: functional, organism-based; method in brief: as §2
Rattus norvegicus [12] = assay: Effect of compound on very low-density lipoprotein cholesterol levels in 4th group of normal chow-fed male rats after a dose of 10 mg/kg/day; type: functional, organism-based; method in brief: as §2
[13] = Effect on serum lipids in 1st group of normal chow-fed male rats after a dose of 1 mg/kg/day was evaluated as ratio of total plasma cholesterol levels to high-density lipoprotein cholesterol levels; type: functional
Method in brief: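 Male Sprague–Dawley CD rats, 60–80 g, chow-fed, dosed by oral gavage daily for 4 days in 1.3% Tween 80/0.25% CMC. Fasted overnight, bled 24 h after the last dose. Serum total cholesterol by enzymatic reagent; HDL-C from cholesterol in FPLC fractions; TPC/HDL-C ratio calculated. Six per group, mean ± SEM.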

Cricetinae gen. sp. [14] = assay: Effect of compound on thyroxine levels in 3rd group of cholesterol-fed male hamsters at 30 mg/kg/day after 14 days of treatment; conditions: Mesocricetus auratus
Mesocricetus auratus [15] = assay: Effect of compound on gain in body weight in 2nd group of cholesterol-fed male hamsters at 10 mg/kg/day after 14 days of treatment
Mesocricetus auratus [16] = assay: Effect of compound on gain in body weight in 3rd group of cholesterol-fed male hamsters at 30 mg/kg/day after 14 days of treatment
Cricetinae gen. sp. [17] = assay: Effect of compound on total plasma cholesterol levels in 2nd group of cholesterol-fed male hamsters at 10 mg/kg/day after 14 days of treatment; conditions: Mesocricetus auratus
Cricetinae gen. sp. [18] = assay: Effect of compound on alkaline phosphatase (ALKP) levels in 2nd group of cholesterol-fed male hamsters at 10 mg/kg/day after 14 days of treatment; conditions: Mesocricetus auratus
Cricetinae gen. sp. [19] = assay: Effect of compound on alkaline phosphatase (ALKP) levels in 3rd group of cholesterol-fed male hamsters at 30 mg/kg/day after 14 days of treatment; conditions: Mesocricetus auratus
Cricetinae gen. sp. [20] = assay: Effect of compound on alanine aminotransferase (ALT) levels in 2nd group of cholesterol-fed male hamsters at 10 mg/kg/day after 14 days of treatment; conditions: Mesocricetus auratus
Cricetinae gen. sp. [21] = assay: Effect of compound on alanine aminotransferase (ALT) levels in 4th group of cholesterol-fed male hamsters at 100 mg/kg/day after 14 days of treatment; conditions: Mesocricetus auratus
Cricetinae gen. sp. [22] = assay: Effect of compound on aspartate aminotransferase (AST) levels in 2nd group of cholesterol-fed male hamsters at 10 mg/kg/day after 14 days of treatment; conditions: Mesocricetus auratus
Cricetinae gen. sp. [23] = assay: Effect of compound on very low-density lipoprotein cholesterol levels in 4th group of cholesterol-fed male hamsters at 100 mg/kg/day after 14 days of treatment; conditions: Mesocricetus auratus

For `CCN1CC(=O)N(c2cc(Cl)ccc2C)C1=S`, the Serum level (Cricetinae gen. sp. [1]) was 133 mg/dL, the Change (Rattus norvegicus [2]) was 72.8% and the Level (Rattus norvegicus [3]) was 312 U l-1. It also gave a Liver weight (Rattus norvegicus [4]) of 7.3 g, a Relative liver weight (Rattus norvegicus [5]) of 4.5% and a Serum level (Rattus norvegicus [6]) of 52.4 mg/dL. The Serum level (Rattus norvegicus [7]) was 4.23 µg/dL, the Serum level (Rattus norvegicus [8]) was 101 mg/dL and the Level (Rattus norvegicus [9]) was 815 U l-1. The Serum level (Rattus norvegicus [10]) was 38 mg/dL, the Serum level (Rattus norvegicus [11]) was 6.5 mg/dL and the Serum level (Rattus norvegicus [12]) was 3.4 mg/dL. It also gave a Ratio [13] of 1.45, a Serum level (Cricetinae gen. sp. [14]) of 4.73 µg/dL and a Body weight (Mesocricetus auratus [15]) of 9.5 g. The Body weight (Mesocricetus auratus [16]) was 8.2 g, the Serum level (Cricetinae gen. sp. [17]) was 370 mg/dL and the Level (Cricetinae gen. sp. [18]) was 147 U l-1. For the same compound, the Level (Cricetinae gen. sp. [19]) was 136 U l-1, the Level (Cricetinae gen. sp. [20]) was 134 U l-1 and the Level (Cricetinae gen. sp. [21]) was 639 U l-1. The Level (Cricetinae gen. sp. [22]) was 345 U l-1 and the Serum level (Cricetinae gen. sp. [23]) was 81 mg/dL.
